The list is not random: actives were taken first. Their share in the collection is about 2.3%.
Tb MetRS inh: Trypanosoma brucei MetRS inhibition | 0.4% of 360,000 active | inhibition, % at 11.9 µM | purified T. brucei MetRS, ATP depletion, Kinase-Glo luminescence;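 active means inhibition above a per-plate cutoff of the control wells' mean inhibition plus 3 SD, cut at about 5.5% in these data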
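Test system: purified T. brucei MetRS enzyme. Also added: ATP, methionine and E. coli bulk tRNA substrates. Compound: 11.9 µM single point. Schedule: 15 min enzyme-compound preincubation, 2 h reaction, 10 min detection, 25 °C. Signal: luciferase luminescence of residual ATP, Kinase-Glo. Evaluation: percent inhibition versus plate control medians. Controls: DMSO wells, low control.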
PLC-beta3 inh: blocks human PLC-beta3 enzyme activity; Q01970; Purified PLC-beta3, fluorogenic substrate, fluorescence; inhibition, % at 12.2 µM; 0.18% of 370,000 active; AID 720704
ADAM17 inh: ADAM17 inhibition, QFRET primary screen. 0.83% of 370,000 active. recombinant ADAM17, EDANS/DABCYL FRET peptide cleavage. AID 720648. P78536. inhibition, % at 6.95 µM;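 active means inhibition above the mean of compounds lying between control limits plus 3 SD, set per campaign, cut at about 8.5% in these data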
ADAM10 inh: inhibitors of human ADAM10; inhibition, % at 7 µM; O14672; recombinant ADAM10, EDANS/DABCYL FRET peptide cleavage, 3 h; 0.62% of 370,000 active; AID 720582;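 active means inhibition above a per-campaign cutoff equal to the mean of compounds falling between control-based bounds plus 3 SD, cut at about 20% in these data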
PLCg1 inh: blocks human PLC-gamma1 enzyme activity. purified PLC-gamma1, fluorogenic substrate, fluorescence. inhibition, % at 12.2 µM. 0.84% of 370,000 active; in the data active means inhibition above about 9.5%
ADAM10 confirm: human ADAM10 inhibition, confirmation; 1% of 2,100 active; inhibition, % at 6.95 µM; shares compounds with ADAM10 inh; AID 743208; ADAM10 QFRET peptide cleavage, EDANS fluorescence;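 active means inhibition above about 20% chosen separately for each screening run, limit read from the data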
ADAM17 ctr: ADAM17 inhibition, counter-screen for ADAM10 exosite hits; shares compounds with ADAM10 inh; ADAM17 QFRET peptide cleavage, EDANS fluorescence; inhibition, % at 6.95 µM; 0.5% of 2,100 active;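 active means mean triplicate inhibition above the solvent-only control wells' mean plus 3 SD, cut at about 12% in these data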
ADAM10 counter: inhibits human ADAM10 in ADAM17 exosite counter-screen; shares compounds with ADAM17 inh; recombinant ADAM10, EDANS/DABCYL FRET peptide cleavage, 3 h; inhibition, % at 6.95 µM; 47% of 2,900 active; AID 743256;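 active means mean inhibition over the triplicate runs exceeds the activity threshold set in the earlier primary screen, cut at about 20% in these data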
ADAM17 confirm: human ADAM17 inhibition, confirmation. shares compounds with ADAM17 inh. recombinant ADAM17, EDANS/DABCYL QFRET peptide cleavage. inhibition, % at 6.95 µM. 65% of 2,900 active;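 active means mean inhibition across replicates above the hit cutoff set in the primary screen, cut at about 8.5% in these data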
PLCgamma1 ctr: counter-screen for PLC-beta3 inhibitors: inhibitors of human PLC-gamma1; shares compounds with PLCg1 inh; purified PLC-gamma1, fluorogenic substrate, fluorescence; inhibition, % at 12.3 µM; 3.1% of 3,300 active; AID 743258; in the data active means inhibition above about 9.5%
PLCbeta3 conf: human PLC-beta3 inhibition, confirmation; purified PLC-beta3, fluorogenic substrate fluorescence; 1% of 3,300 active; AID 743261; inhibition, % at 12.3 µM; shares compounds with PLCg1 inh
Hits are given with their value; 0 = inactive; - = no result shown. Unless noted, no stated cut-off is given here; in the data, active means inhibition above about 11%; inactive means the rest.

SMILES	Tb MetRS inh	PLC-beta3 inh	ADAM17 inh	ADAM10 inh	PLCg1 inh	ADAM10 confirm	ADAM17 ctr	ADAM10 counter	ADAM17 confirm	PLCgamma1 ctr	PLCbeta3 conf
COC(=O)[C@]12C[C@H](CC(=O)N3CCOCC3)C(=O)N(CCC3=CCCCC3)C1=C[C@H](C1CCCC1)O[C@@H]2C	-	0	0	0	0	-	-	-	-	-	-
Cc1ccccc1-c1cnc(C(O)c2ccc(-c3ccccc3)cc2)[nH]1 (configuration not stated)	0	0	9.1	23	0	0	0	0	0	-	-
COc1ccc2nc(Nc3nc(CSc4ccc(C)cc4)cc(=O)[nH]3)nc(C)c2c1	0	0	0	0	0	-	-	-	-	-	-
O=C(Nc1ccccc1)N(Cc1ccccc1)CC(O)C(F)(F)F (configuration not stated)	0	0	0	0	0	-	-	-	-	-	-
Cc1ccc(N2CCN(C(=O)C(=O)c3ccc4c(c3)OCO4)CC2)cc1	0	0	0	0	0	-	-	-	-	-	-
C=CC[C@@H](CC(=O)N(CCO)Cc1ccccc1)C(=O)N[C@H](C)COC(=O)[C@@H](CC=C)Cc1ccc(F)cc1	0	0	0	0	0	-	-	-	-	-	-
CC1CCCC(C)N1C(=O)COC(=O)COc1ccc(C#N)cc1 (configuration not stated)	0	0	9.8	0	11.2	-	-	0	0	0	0
COc1ccccc1-c1c(-c2ccc(OCC(=O)NN)cc2O)n[nH]c1C(F)(F)F	0	0	0	0	0	-	-	-	-	-	-
C=CC[C@@H](CC(=O)N[C@@H](CO)Cc1ccccc1)C(=O)N[C@@H](COC(=O)[C@@H](CC=C)CC(=O)OC(C)(C)C)Cc1c[nH]c2ccccc12	0	0	0	0	0	-	-	-	-	-	-
CCCCCCSC1=C(C#N)C(=O)NC2(CCCCC2)S1	0	0	9.0	0	13.8	-	-	0	9.0	0	0
C=CCC[C@H](Cc1ccc(F)cc1)C(=O)OC[C@@H](Cc1c[nH]c2ccccc12)NC(=O)[C@@H](CC=C)CC(=O)N(CCO)Cc1ccccc1	0	0	15	41	0	0	0	48	23	-	-
CC(=O)Oc1ccc(C(=O)Nc2cccc(C(=O)c3ccc(C)c(C)c3)c2)cc1	0	0	16	32	15	0	0	0	12	0	0
O=C(Nc1ccc(S(=O)(=O)N2CCOCC2)cc1)c1ccc(S(=O)(=O)N2CCOCC2)cc1	0	0	0	0	0	-	-	-	-	-	-
Nc1nonc1C(=O)NCCNCc1ccccc1OCc1ccccc1F	0	0	0	0	0	-	-	-	-	-	-
CCOc1ccc(-n2c(SCC(=O)Nc3ccc(S(=O)(=O)Nc4nccs4)cc3)nnc2-c2ccncc2)cc1	-	0	0	0	0	-	-	-	-	-	-
CC(=O)NC(c1ccc(F)c(F)c1)c1nc(-c2ccccc2)cs1 (configuration not stated)	0	0	0	0	0	-	-	-	-	-	-
C[C@H]1CN([C@@H](C)CO)C(=O)CCCn2nncc2CO[C@@H]1CN(C)C(=O)c1ccc2ccn(C)c2c1	0	0	0	0	0	-	-	-	-	-	-
O=C(Nc1ccc(Cl)cc1)N1CCN(Cc2nc3ccccc3c(=O)[nH]2)CC1	-	0	0	0	0	-	-	-	-	-	-
COc1ccc([C@@H]2[C@@H]3C(=O)N(C(C)(C)C)C(=O)[C@@H]3[C@]3(Cc4ccccc4)C(=O)N(c4cccc(Cl)c4)C(=O)N23)cc1	0	0	9.8	37	9.6	0	0	26	15	0	0
COC(=O)c1ccc(Cl)c(NC(=O)CN(c2ccc(OC)cc2)S(=O)(=O)c2ccccc2)c1	0	0	18	35	13	0	0	26	16	0	0
C/C=C/c1ccccc1OCCCN1CCC(C(O)(c2ccccc2)c2ccccc2)CC1	-	0	12.5	0	13.0	-	-	0	9.2	0	0
CC(=O)Nc1ccccc1OCC(=O)N(Cc1ccccc1)C(C)C	0	0	0	0	0	-	-	-	-	-	-
COc1ccc(-n2c(COc3ccccc3)nnc2SCC(=O)Nc2ccccc2-c2ccccc2)cc1	-	0	11	20	0	0	0	24	13	-	-
COC(=O)[C@]12C[C@H](CC(=O)NCCCCc3ccccc3)C(=O)N(Cc3ccccc3)C1=C[C@H](C(C)C)O[C@@H]2C1CC1	-	0	16.8	0	10.2	-	-	25.9	13.2	0	0
CCNS(=O)(=O)c1ccc(CCC(=O)Nc2cc(Cl)ccc2Oc2ccccc2)cc1	0	0	0	21	0	0	0	-	-	-	-
SMILES	Tb MetRS inh	PLC-beta3 inh	ADAM17 inh	ADAM10 inh	PLCg1 inh	ADAM10 confirm	ADAM17 ctr	ADAM10 counter	ADAM17 confirm	PLCgamma1 ctr	PLCbeta3 conf
CCOC(=O)c1cnc2ccc(OCC)cc2c1N1CCN(c2ccccc2OC)CC1	0	-	-	-	-	-	-	-	-	-	-
CCC[C@H]1CN(c2ccc(OC)cc2)C(=O)[C@@H]1CC(=O)NC	0	0	0	0	0	-	-	-	-	-	-
COc1ccc(N=C2SC(CC(=O)Nc3ccccc3)C(=O)N2Cc2ccco2)cc1 (configuration not stated)	0	11	9.3	28	0	0	0	20	14	0	0
O=c1[nH]c2ccccc2nc1-c1nnnn1C1CCCC1	0	0	0	0	0	-	-	-	-	-	-
O=C1C=C(c2ccc3ncccc3c2)C[C@@H](c2ccc(Cl)cc2)C1	0	0	0	20	11	0	0	-	-	0	0
COC(=O)c1ccc(NC2=C(Cl)C(=O)OC2OC(=O)c2ccccc2)cc1 (configuration not stated)	0	0	0	0	0	-	-	-	-	-	-
O=C(CSc1nnc(-c2ccccc2F)n1C1CCCCC1)N1CCCC1	0	0	0	0	0	-	-	-	-	-	-
COc1ccc(S(=O)(=O)N(C)C[C@@H]2OCCCC[C@H](C)Oc3ccc(NC(=O)Nc4ccc(C(F)(F)F)cc4)cc3C(=O)N([C@H](C)CO)C[C@H]2C)cc1	0	0	13	34	0	0	0	46	24	-	-
Cc1cc(Nc2ccc(Cl)cc2)n(-c2cccc(Cl)c2)n1	0	0	9.8	24	12	0	0	0	11	0	0
CCCCCOC(=O)Nc1ccc(S(=O)(=O)Nc2cccc([N+](=O)[O-])c2)cc1	0	0	11	27	0	0	0	24	13	-	-
COc1ccc(-c2cn[nH]c2N)cc1	0	0	8.8	0	11.5	-	-	0	0	0	0
COc1cc(/C=N/NC(=O)[C@H](Cc2c[nH]c3ccccc23)NC(=O)OCC(C)C)cc([N+](=O)[O-])c1O	0	0	16	32	14	0	0	0	0	0	0
COc1ccc(S(=O)(=O)NCc2cc(-c3ccccc3Cl)no2)cc1	0	0	0	0	0	-	-	-	-	-	-
CC(C)C[C@H](NC(=O)c1[nH]cnc1C(=O)N[C@H](C)c1ccccc1)C(=O)OCc1ccccc1	0	0	13	27	9.6	0	0	46	21	0	0

High-throughput results deposited in PubChem BioAssay by The Scripps Research Institute Molecular Screening Center.
